Measured values from ChEMBL document CHEMBL5653613 (Mol Cancer Ther, 2013).
Active and inactive are the calls of the source. The rule behind the calls is not given here.

Columns and labels:
[1] = test system: MCF7; assay: Induction of polyploidy in human MCF7 cells assessed as cells with 8N chromosome contents at 5 uM incubated for 24 hrs by PI staining based flow cytometry (reference value: 0); type: functional
[2] = test system: T47D; assay: Induction of polyploidy in human T47D cells with RON-/- at 5 umol/L incubated for 72 hrs followed by media replacement without compound measured upto 10 days by microscopic analysis; type: functional, cell-based; details: dose 5.0 µmol/L
[3] = test system: MCF7; assay: Induction of polyploidy in human MCF7 cells assessed as cells with 4N chromosome contents at 5 uM incubated for 48 hrs by PI staining based flow cytometry (reference value: 36); type: functional
[4] = test system: ZR-75-1; assay: Induction of polyploidy in human ZR-75-1 cells at 1 umol/L incubated for 72 hrs by microscopic analysis relative to control; type: functional; details: dose 1 µmol/L, at 1 µM
Procedure, shortened: (§1)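 Cells stained with Hema-3 and photographed under a light microscope with CCD camera. Polyploid cells scored as percent of the population.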

[5] = test system: ZR-75-1; assay: Inhibition of cell proliferation of human ZR-75-1 cells with RON-/- at 5 umol/L incubated for 72 hrs followed by media replacement without compound measured upto 10 days by microscopic analysis; type: functional, cell-based; details: dose 5.0 µmol/L
[6] = test system: T47D; assay: Induction of cell cycle arrest at metaphase in human T47D cells assessed as disorganization of multipolar mitotic spindles at 5 umol/L preincubated for 24 hrs followed by extensive compound washout and subsequent culturing in compound-free media measured upto 3 days by immunofluorescence staining based analysis; type: functional; details: dose 5.0 µmol/L
[7] = test system: T47D; assay: Induction of apoptosis in human T47D cells assessed as early cells at 5 umol/L incubated for 3 days by Annexin V/PI staining based flow cytometry (reference value: 0.8 %); type: functional; details: dose 5 µmol/L; time 3 day; at 5 µM
[8] = test system: ZR-75-1; assay: Induction of cell death of human ZR-75-1 cells with RON-/- at 5 umol/L incubated for 72 hrs followed by media replacement without compound measured upto 10 days by microscopic analysis; type: functional, cell-based; details: dose 5.0 µmol/L
[9] = test system: MCF7; assay: Induction of apoptosis in human MCF7 cells assessed as rate of apoptotic cell death at 5 umol/L by annexin V/PI staining based flow cytometry relative to control; type: functional; details: dose 5 µmol/L; at 5 µM
[10] = test system: T47D; assay: Downregulation of histone H3 expression in human T47D cells at 5 umol/L incubated upto 72 hrs by Western blot analysis; type: functional, cell-based; details: dose 5.0 µmol/L
Procedure, shortened: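 Cells were treated with 5 µmol/L for 0, 24, 48 and 72 h. Lysates were immunoblotted for AURK-B, phospho-Ser10 histone H3 and total histone H3, with β-actin reprobe as the loading control. Detection by enhanced chemiluminescence.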

[11] = test system: ZR-75-1; assay: Induction of apoptosis in human ZR-75-1 cells assessed as late cells at 5 umol/L incubated for 3 days by Annexin V/PI staining based flow cytometry (reference value: 3.8 %); type: functional; details: dose 5 µmol/L; time 3 day; at 5 µM
[12] = test system: T47D; assay: Induction of apoptosis in human T47D cells assessed as rate of apoptotic cell death at 5 umol/L by annexin V/PI staining based flow cytometry relative to control; type: functional; details: dose 5 µmol/L; at 5 µM
[13] = test system: T47D; assay: Induction of polyploidy in human T47D cells assessed as cells with 2N chromosome contents at 5 uM incubated for 48 hrs by PI staining based flow cytometry (reference value: 48); type: functional
[14] = test system: T47D; assay: Induction of cell cycle arrest at cytokinesis in human T47D cells at 5 umol/L preincubated for 24 hrs followed by extensive compound washout and subsequent culturing in compound-free media measured upto 120 mins by immunofluorescence staining based analysis; type: functional; details: dose 5.0 µmol/L
Procedure, shortened: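 T-47D cells were treated at 37°C with 5 µmol/L for 24 h, washed extensively, then cultured in DMEM with 10% FBS for 30, 60 and 120 min. α- and γ-tubulin were detected by immunofluorescence with DAPI, imaged at 400×. The control was a 24 h preincubation with 5 µmol/L RO-3306. One of 2 experiments.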

[15] = test system: T47D; assay: Induction of polyploidy in human T47D cells assessed as cells with 8N chromosome contents at 5 uM incubated for 72 hrs by PI staining based flow cytometry (reference value: 0); type: functional
[16] = test system: ZR-75-1; assay: Induction of polyploidy in human ZR-75-1 cells at 5 umol/L by microscopic analysis; type: functional, cell-based; details: dose 5.0 µmol/L, time 72.0 hrs, TDE = time-dependent effect
[17] = test system: T47D; assay: Disruption of microtubule dynamics in human T47D cells assessed as condensed irregular-shaped chromosomes at 5 umol/L incubated for 24 hrs by immunofluorescence staining based analysis; type: functional, cell-based; details: dose 5.0 µmol/L
Procedure, shortened: (§2)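 T-47D cells (1 × 10^6/dish) in RPMI-1640 with 5% FBS were treated with or without 5 µmol/L for 24, 48 and 72 h. Cells were fixed in cold acetone and stained with mouse anti-α-tubulin or anti-γ-tubulin, then an FITC anti-mouse IgG secondary, plus DAPI. Fluorescence microscopy, 200× magnification.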

[18] = test system: MCF7; assay: Induction of apoptosis in human MCF7 cells assessed as viable cells at 5 umol/L incubated for 3 days by Annexin V/PI staining based flow cytometry (reference value: 98.1 %); type: functional; details: MCF7, 72 h, dose 5 µmol/L, time 3 day, read-out: Activity
[19] = Effect on paclitaxel resistance in human T47D cells with compound-induced polyploidy assessed as change in paclitaxel-induced cytotoxicity by measuring increase in paclitaxel IC50 at 5 umol/L preincubated for 72 hrs followed by compound washout and subsequent paclitaxel treatment for 72 hrs by MTS assay; type: functional, cell-based
[20] = test system: T47D; assay: Induction of polyploidy in human T47D cells assessed as cells with 8N chromosome contents at 5 uM incubated for 24 hrs by PI staining based flow cytometry (reference value: 0); type: functional
[21] = test system: MCF7; assay: Induction of apoptosis in human MCF7 cells assessed as late cells at 5 umol/L incubated for 3 days by Annexin V/PI staining based flow cytometry (reference value: 1.4 %); type: functional; details: dose 5 µmol/L; time 3 day; at 5 µM
[22] = test system: T47D; assay: Disruption of microtubule dynamics in human T47D cells assessed as lack of metaphase equatorial alignment at 5 umol/L incubated for 24 hrs by immunofluorescence staining based analysis; type: functional, cell-based; details: dose 5.0 µmol/L; procedure, shortened: as §2
[23] = test system: T47D; assay: Inhibition of cell growth of human T47D cells at 5 uM; type: functional, cell-based; details: time <= 48.0 hrs, TDE = time-dependent effect
[24] = test system: T47D; assay: Induction of apoptosis in human T47D cells assessed as cell death at 5 uM; type: functional, cell-based; details: TDE = time-dependent effect
[25] = test system: MCF7; assay: Induction of polyploidy in human MCF7 cells assessed as cells with 2N chromosome contents at 5 uM incubated for 24 hrs by PI staining based flow cytometry (reference value: 52); type: functional
[26] = Effect on cisplatin resistance in human ZR-75-1 cells with compound-induced polyploidy assessed as change in cisplatin-induced cytotoxicity by measuring increase in cisplatin IC50 at 5 umol/L preincubated for 72 hrs followed by compound washout and subsequent cisplatin treatment for 72 hrs by MTS assay; type: functional, cell-based
[27] = test system: T47D; assay: Induction of polyploidy in human T47D cells at 1 umol/L incubated for 72 hrs by microscopic analysis relative to control; type: functional; details: dose 1 µmol/L, at 1 µM; procedure, shortened: as §1
[28] = Effect on bleomycin resistance in human ZR-75-1 cells with compound-induced polyploidy assessed as change in bleomycin-induced cytotoxicity by measuring increase in bleomycin IC50 at 5 umol/L preincubated for 72 hrs followed by compound washout and subsequent bleomycin treatment for 72 hrs by MTS assay; type: functional, cell-based
[29] = test system: ZR-75-1; assay: Induction of apoptosis in human ZR-75-1 cells assessed as rate of apoptotic cell death at 5 umol/L by annexin V/PI staining based flow cytometry relative to control; type: functional; details: dose 5 µmol/L; at 5 µM
[30] = test system: ZR-75-1; assay: Induction of polyploidy in human ZR-75-1 cells assessed as cells with 16N chromosome contents at 5 uM incubated for 48 hrs by PI staining based flow cytometry (reference value: 0); type: functional

In the case of CCOc1ccn(-c2ccc(F)cc2)c(=O)c1C(=O)Nc1ccc(Oc2ccnc(N)c2Cl)c(F)c1 [BMS-777607], the Activity [1] is reported as 14, the Activity [2] is reported as “Active” and the Activity [3] is reported as 38. The Activity [4] was 11%, the inhibition [5] was “inactive” and the Activity [6] was “Active”. The Activity [7] was 2.2%, the Activity [8] was “inactive” and the Activity [9] was 2.2%. The Activity [10] was “inactive”, the Activity [11] was 7.4% and the Activity [12] was 10.3%. The Activity [13] was 7.4, the Activity [14] was “Active” and the Activity [15] was 21. The Activity [16] was “Tde”, the Activity [17] was “Active” and the viability at 5 µM [18] was 97.3%. The IC50 [19] was 31.6 nM, the Activity [20] was 26 and the Activity [21] was 2%. The Activity [22] was “Active”, the inhibition [23] was “Tde” and the Activity [24] was “Tde”. It also gave an Activity [25] of 15.5, an IC50 [26] of 3.4 nM and an Activity [27] of 14%. For the same compound, the IC50 [28] was 2260 nM, the Activity [29] was 9.7% and the Activity [30] was 32.
